Measured values reported in ChEMBL document CHEMBL1914423, “New imidazo[2,1-b]thiazole derivatives: synthesis, in vitro anticancer evaluation, and in silico studies” (Eur J Med Chem, 2011).

Legend:
[1] = Antiproliferative activity against human A375P cells after 48 hrs by MTT assay; type: functional, cell-based
Summary of the method: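 A375P cells in DMEM with 10% FBS at 37 °C, 5% CO2. Seeded at 5×10³ cells/well, held 24 h, then treated with 12-point 3-fold serial dilutions for 48 h. Viability by MTT reduction. IC50 values are means of triplicate experiments.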

HL-60(TB) = experiment: Anticancer activity against human HL-60(TB) cells assessed as cell growth at 10^-5 M after 48 hrs by SRB assay; type: functional; details: HL-60, 48 h, read-out: Activity
Summary of the method: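 NCI-60 single-dose screen. Cells in RPMI 1640 with 5% FBS and 2 mM L-glutamine were plated at 5000–40,000 cells/well and preincubated 24 h at 37 °C before one compound concentration. Time-zero plates were TCA-fixed at drug addition. For suspension cells, settled cells were fixed with cold TCA, then SRB-stained and read at 515 nm. Percent growth was calculated from time-zero, control and treated absorbances.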

MOLT-4 = experiment: Anticancer activity against human MOLT4 cells assessed as cell growth at 10^-5 M after 48 hrs by SRB assay; type: functional; details: MOLT-4, 48 h, read-out: Activity
SR = experiment: Anticancer activity against human SR cells assessed as cell growth at 10^-5 M after 48 hrs by SRB assay; type: functional; details: read-out: Activity
Summary of the method: (§1)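 NCI-60 single-dose screen: cells in RPMI 1640 with 5% FBS and 2 mM L-glutamine, plated at 5000–40,000 cells/well by doubling time, and preincubated 24 h at 37 °C. Compound given at one concentration from DMSO stock. Cells TCA-fixed and SRB-stained, absorbance at 515 nm. Percent growth relative to time-zero and untreated controls; inhibition % = 100 − growth %.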

EKVX = experiment: Anticancer activity against human EKVX cells assessed as cell growth at 10^-5 M after 48 hrs by SRB assay; type: functional; details: read-out: Activity
Summary of the method: (§2)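 NCI-60 single-dose screen at one concentration. Cells grown in RPMI 1640 with 5% FBS and 2 mM L-glutamine, plated at 5000–40,000 cells/well, and pre-incubated 24 h at 37 °C in 5% CO2 before DMSO-dissolved drug was added. Cells fixed with TCA, SRB-stained, absorbance read at 515 nm. Percent growth calculated against time-zero and untreated control plates.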

HOP-92 = experiment: Anticancer activity against human HOP92 cells assessed as cell growth at 10^-5 M after 48 hrs by SRB assay; type: functional; details: HOP-92, 48 h, read-out: Activity; summary of the method: as §2
NCI-H226 = experiment: Anticancer activity against human NCI-H226 cells assessed as cell growth at 10^-5 M after 48 hrs by SRB assay; type: functional; details: NCI-H226, 48 h, read-out: Activity
NCI-H322M = experiment: Anticancer activity against human NCI-H322M cells assessed as cell growth at 10^-5 M after 48 hrs by SRB assay; type: functional; details: read-out: Activity
HCT-116 = experiment: Anticancer activity against human HCT116 cells assessed as cell growth at 10^-5 M after 48 hrs by SRB assay; type: functional; details: HCT-116, 48 h, read-out: Activity; summary of the method: as §2
HT-29 = experiment: Anticancer activity against human HT-29 cells assessed as cell growth at 10^-5 M after 48 hrs by SRB assay; type: functional; details: HT-29, 48 h, read-out: Activity; summary of the method: as §2
SW-620 = experiment: Anticancer activity against human SW620 cells assessed as cell growth at 10^-5 M after 48 hrs by SRB assay; type: functional; details: SW-620, 48 h, read-out: Activity; summary of the method: as §1
SF-268 = experiment: Anticancer activity against human SF268 cells assessed as cell growth at 10^-5 M after 48 hrs by SRB assay; type: functional; details: SF-268, 48 h, read-out: Activity
SF-295 = experiment: Anticancer activity against human SF295 cells assessed as cell growth at 10^-5 M after 48 hrs by SRB assay; type: functional; details: SF-295, 48 h, read-out: Activity
SNB-19 = experiment: Anticancer activity against human SNB19 cells assessed as cell growth at 10^-5 M after 48 hrs by SRB assay; type: functional; details: SNB-19, 48 h, read-out: Activity
LOX IMVI = experiment: Anticancer activity against human LOXIMVI cells assessed as cell growth at 10^-5 M after 48 hrs by SRB assay; type: functional; details: read-out: Activity; summary of the method: as §2
M14 = experiment: Anticancer activity against human M14 cells assessed as cell growth at 10^-5 M after 48 hrs by SRB assay; type: functional; details: M14, 48 h, read-out: Activity; summary of the method: as §2
SK-MEL-2 = experiment: Anticancer activity against human SK-MEL-2 cells assessed as cell growth at 10^-5 M after 48 hrs by SRB assay; type: functional; details: SK-MEL-2, 48 h, read-out: Activity
SK-MEL-5 = experiment: Anticancer activity against human SK-MEL-5 cells assessed as cell growth at 10^-5 M after 48 hrs by SRB assay; type: functional; details: SK-MEL-5, 48 h, read-out: Activity
UACC-62 = experiment: Anticancer activity against human UACC62 cells assessed as cell growth at 10^-5 M after 48 hrs by SRB assay; type: functional; details: UACC-62, 48 h, read-out: Activity; summary of the method: as §1
OVCAR-4 = experiment: Anticancer activity against human OVCAR4 cells assessed as cell growth at 10^-5 M after 48 hrs by SRB assay; type: functional; details: OVCAR-4, 48 h, read-out: Activity
OVCAR-5 = experiment: Anticancer activity against human OVCAR5 cells assessed as cell growth at 10^-5 M after 48 hrs by SRB assay; type: functional; details: OVCAR-5, 48 h, read-out: Activity
ACHN = experiment: Anticancer activity against human ACHN cells assessed as cell growth at 10^-5 M after 48 hrs by SRB assay; type: functional; details: read-out: Activity; summary of the method: as §2
CAKI-1 = experiment: Anticancer activity against human Caki1 cells assessed as cell growth at 10^-5 M after 48 hrs by SRB assay; type: functional; details: CAKI-1, 48 h, read-out: Activity; summary of the method: as §2
UO-31 = experiment: Anticancer activity against human UO31 cells assessed as cell growth at 10^-5 M after 48 hrs by SRB assay; type: functional; details: UO-31, 48 h, read-out: Activity; summary of the method: as §1
PC-3 = experiment: Anticancer activity against human PC3 cells assessed as cell growth at 10^-5 M after 48 hrs by SRB assay; type: functional; details: PC-3, 48 h, read-out: Activity
MCF7 = experiment: Anticancer activity against human MCF7 cells assessed as cell growth at 10^-5 M after 48 hrs by SRB assay; type: functional; details: MCF7, 48 h, read-out: Activity; summary of the method: as §2
MDA-MB-231 = experiment: Anticancer activity against human MDA-MB-231 cells assessed as cell growth at 10^-5 M after 48 hrs by SRB assay; type: functional; details: MDA-MB-231, 48 h, read-out: Activity; summary of the method: as §2
BT-549 = experiment: Anticancer activity against human BT549 cells assessed as cell growth at 10^-5 M after 48 hrs by SRB assay; type: functional; details: BT-549, 48 h, read-out: Activity; summary of the method: as §2
T47D = experiment: Anticancer activity against human T47D cells assessed as cell growth at 10^-5 M after 48 hrs by SRB assay; type: functional; details: read-out: Activity; summary of the method: as §1
MDA-MB-468 = experiment: Anticancer activity against human MDA-MB-468 cells assessed as cell growth at 10^-5 M after 48 hrs by SRB assay; type: functional; details: MDA-MB-468, 48 h, read-out: Activity

Which results are given for COc1cccc(-c2nc3sccn3c2-c2ccnc(NCCNC(=O)c3cc(N4CCOCC4)cc(C(F)(F)F)c3)n2)c1?
IC50 [1]: > 10000 nM; growth at 10 µM (HL-60(TB)): 113%; growth at 10 µM (MOLT-4): 60%; growth at 10 µM (SR): 80.7%; growth at 10 µM (EKVX): 84.8%; growth at 10 µM (HOP-92): 59.1%; growth at 10 µM (NCI-H226): 104%; growth at 10 µM (NCI-H322M): 96.6%; growth at 10 µM (HCT-116): 75.6%; growth at 10 µM (HT-29): 58.5%; growth at 10 µM (SW-620): 109%; growth at 10 µM (SF-268): 85.7%; growth at 10 µM (SF-295): 83.7%; growth at 10 µM (SNB-19): 103%; growth at 10 µM (LOX IMVI): 79.2%; growth at 10 µM (M14): 65.3%; growth at 10 µM (SK-MEL-2): 76.2%; growth at 10 µM (SK-MEL-5): 66.2%; growth at 10 µM (UACC-62): 50.9%; growth at 10 µM (OVCAR-4): 107%; growth at 10 µM (OVCAR-5): 110%; growth at 10 µM (ACHN): 80.1%; growth at 10 µM (CAKI-1): 83%; growth at 10 µM (UO-31): 60.2%; growth at 10 µM (PC-3): 66.3%; growth at 10 µM (MCF7): 84.9%; growth at 10 µM (MDA-MB-231): 80.4%; growth at 10 µM (BT-549): 81.1%; growth at 10 µM (T47D): 86.3%; growth at 10 µM (MDA-MB-468): 98.1%

For O=C(NCCNc1nccc(-c2c(-c3cccc(O)c3)nc3sccn23)n1)c1ccccc1, which IC50 [1] is on record?
The IC50 was 500 nM.

And the growth at 10 µM (HL-60(TB))?
Its growth at 10 µM is 93.3%.

What about the growth at 10 µM (MOLT-4) of the same compound?
Its growth at 10 µM is 67.1%.

What about the growth at 10 µM (SR) of the same compound?
The growth at 10 µM was 68%.

What about the growth at 10 µM (EKVX) of the same compound?
Its growth at 10 µM is 94.2%.

And the growth at 10 µM (HOP-92)?
The growth at 10 µM was 58.6%.

And the growth at 10 µM (NCI-H226)?
Its growth at 10 µM is 54.5%.

And the growth at 10 µM (NCI-H322M)?
The growth at 10 µM was 101%.

And the growth at 10 µM (HCT-116)?
Its growth at 10 µM is 42.5%.

And the growth at 10 µM (HT-29)?
Its growth at 10 µM is 65.4%.

What about the growth at 10 µM (SW-620) of the same compound?
The growth at 10 µM was 78.2%.

And the growth at 10 µM (SF-268)?
The growth at 10 µM was 80.7%.

And the growth at 10 µM (SF-295)?
Its growth at 10 µM is 67.4%.

And the growth at 10 µM (SNB-19)?
The growth at 10 µM was 91.1%.

What about the growth at 10 µM (LOX IMVI) of the same compound?
The growth at 10 µM was 23.2%.

What about the growth at 10 µM (M14) of the same compound?
Its growth at 10 µM is 15.3%.

And the growth at 10 µM (SK-MEL-2)?
The growth at 10 µM was 45.5%.

What about the growth at 10 µM (SK-MEL-5) of the same compound?
Its growth at 10 µM is 40.2%.

And the growth at 10 µM (UACC-62)?
The growth at 10 µM was 0.9%.

And the growth at 10 µM (OVCAR-4)?
Its growth at 10 µM is 98%.

What about the growth at 10 µM (OVCAR-5) of the same compound?
Its growth at 10 µM is 90.6%.

What about the growth at 10 µM (ACHN) of the same compound?
The growth at 10 µM was 60.5%.

And the growth at 10 µM (CAKI-1)?
The growth at 10 µM was 87.9%.

What about the growth at 10 µM (UO-31) of the same compound?
The growth at 10 µM was 87.7%.

What about the growth at 10 µM (PC-3) of the same compound?
The growth at 10 µM was 68.5%.

And the growth at 10 µM (MCF7)?
Its growth at 10 µM is 38.1%.

And the growth at 10 µM (MDA-MB-231)?
Its growth at 10 µM is 80%.

What about the growth at 10 µM (BT-549) of the same compound?
The growth at 10 µM was 61.4%.

What about the growth at 10 µM (T47D) of the same compound?
Its growth at 10 µM is 58.6%.

And the growth at 10 µM (MDA-MB-468)?
The growth at 10 µM was 54.7%.
